Active and inactive are the calls of the source. The calls are words filed in the database; no cut-off is given here.
Experiments:
Mus musculus [1] = assay: Toxicity in CD1 mouse assessed as leukocyte level at 300 mg/kg, ip after 3 days; assay type: organism-based; design: dose 300 mg/kg, route intraperitoneal; details: in vivo, 72 h
Summary of the method: (§1)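 Healthy female CD1 mice (5–7 per group) received a single oral dose of 450 mg/kg or an i.p. dose of 300 mg/kg, with vehicle controls. On day 3 they were sacrificed under ether anaesthesia. Blood was drawn from the subclavian artery and kept at 0 °C in EDTA or heparin. Leukocytes, haemoglobin, haematocrit, GPT and GOT were measured within 24 h and compared with normal ranges.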

Mus musculus [2] = assay: Toxicity in CD1 mouse assessed as glutamic-oxalacetate transaminase level at 450 mg/kg, po after 3 days; assay type: organism-based; design: dose 450 mg/kg, route oral; details: in vivo, 72 h; summary of the method: as §1
Mus musculus [3] = assay: Toxicity in CD1 mouse liver at 300 mg/kg, ip after 3 days by histological study; assay type: organism-based; design: dose 300 mg/kg, route intraperitoneal; details: in vivo, 72 h
Summary of the method: (§2)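 Healthy female CD1 mice (20–22 g), 5–7 per group, given a single oral (intragastric) or i.p. dose in saline:Tween 80 (4:1) vehicle. Sacrificed on day 3 after ether anaesthesia. Organs fixed in 10% aqueous formalin for histology. Scored against untreated animals from no change to +++ (many changes).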

Mus musculus [4] = assay: Toxicity in CD1 mouse heart at 300 mg/kg, ip after 3 days by histological study; assay type: organism-based; design: dose 300 mg/kg, route intraperitoneal; details: in vivo, 72 h; summary of the method: as §2
Mus musculus [5] = assay: Toxicity in CD1 mouse assessed as leukocyte level at 450 mg/kg, po after 3 days; assay type: organism-based; design: dose 450 mg/kg, route oral; details: in vivo, 72 h; summary of the method: as §1
Mus musculus [6] = assay: Toxicity in CD1 mouse assessed as glutamic-pyruvate transaminase level at 450 mg/kg, po after 3 days; assay type: organism-based; design: dose 450 mg/kg, route oral; details: in vivo, 72 h; summary of the method: as §1
Mus musculus [7] = assay: Toxicity in CD1 mouse intestine at 300 mg/kg, ip after 3 days by histological study; assay type: organism-based; design: dose 300 mg/kg, route intraperitoneal; details: in vivo, 72 h; summary of the method: as §2
Mus musculus [8] = assay: Toxicity in CD1 mouse assessed as hematocrite level at 300 mg/kg, ip after 3 days; assay type: organism-based; design: dose 300 mg/kg, route intraperitoneal; details: in vivo, 72 h; summary of the method: as §1
Mus musculus [9] = assay: Toxicity in CD1 mouse brain at 300 mg/kg, ip after 3 days by histological study; assay type: organism-based; design: dose 300 mg/kg, route intraperitoneal; details: in vivo, 72 h; summary of the method: as §2
Mus musculus [10] = assay: Toxicity in CD1 mouse brain at 450 mg/kg, po after 3 days by histological study; assay type: organism-based; design: dose 450 mg/kg, route oral; details: in vivo, 72 h; summary of the method: as §2
Mus musculus [11] = assay: Toxicity in CD1 mouse assessed as decrease in weight respect to day zero at 450 mg/kg, po after 3 days; assay type: organism-based; design: dose 450 mg/kg, route oral; scale not given: the % may be the effect or the level left; details: in vivo, 72 h
Summary of the method: (§3)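 Healthy 2-month-old female CD1 mice (20–22 g, 5–7 per group) received one dose. Oral doses of 450 or 300 mg/kg were given by intragastric syringe; i.p. doses of 300 or 150 mg/kg by injection. Drugs were suspended in saline:Tween 80 (4:1), and a vehicle-only control was included. Mice were weighed and observed daily for 3 days. Weight change is expressed as percent relative to day zero.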

Mus musculus [12] = assay: Toxicity in CD1 mouse kidney at 450 mg/kg, po after 3 days by histological study; assay type: organism-based; design: dose 450 mg/kg, route oral; details: in vivo, 72 h; summary of the method: as §2
Mus musculus [13] = assay: Toxicity in CD1 mouse assessed as increase in weight respect to day zero at 300 mg/kg, ip after 3 days; assay type: organism-based; design: dose 300 mg/kg, route intraperitoneal; details: in vivo, 72 h; summary of the method: as §3
Mus musculus [14] = assay: Toxicity in CD1 mouse intestine at 450 mg/kg, po after 3 days by histological study; assay type: organism-based; design: dose 450 mg/kg, route oral; details: in vivo, 72 h; summary of the method: as §2
Mus musculus [15] = assay: Toxicity in CD1 mouse assessed as haemoglobin level at 300 mg/kg, ip after 3 days; assay type: organism-based; design: dose 300 mg/kg, route intraperitoneal; details: in vivo, 72 h; summary of the method: as §1
Mus musculus [16] = assay: Toxicity in CD1 mouse heart at 450 mg/kg, po after 3 days by histological study; assay type: organism-based; design: dose 450 mg/kg, route oral; details: in vivo, 72 h; summary of the method: as §2
Mus musculus [17] = assay: Toxicity in CD1 mouse lung at 300 mg/kg, ip after 3 days by histological study; assay type: organism-based; design: dose 300 mg/kg, route intraperitoneal; details: in vivo, 72 h; summary of the method: as §2
Mus musculus [18] = assay: Toxicity in CD1 mouse assessed as haemoglobin level at 450 mg/kg, po after 3 days; assay type: organism-based; design: dose 450 mg/kg, route oral; details: in vivo, 72 h; summary of the method: as §1
Mus musculus [19] = assay: Toxicity in CD1 mouse liver at 450 mg/kg, po after 3 days by histological study; assay type: organism-based; design: dose 450 mg/kg, route oral; details: in vivo, 72 h; summary of the method: as §2
Trypanosoma cruzi [20] = assay: Growth inhibition of Trypanosoma cruzi Tulahuen 2 epimastigote at 5 uM after 5 days; assay type: functional; design: Activity: scale not given: the % may be the effect or the level left; details: for inhibition of growth at 5 µM: Trypanosoma cruzi, Tulahuen 2, 120 h, read-out: GI
Mus musculus [21] = assay: Toxicity in CD1 mouse assessed as hematocrite level at 450 mg/kg, po after 3 days; assay type: organism-based; design: dose 450 mg/kg, route oral; details: in vivo, 72 h; summary of the method: as §1
Mus musculus [22] = assay: Toxicity in CD1 mouse kidney at 300 mg/kg, ip after 3 days by histological study; assay type: organism-based; design: dose 300 mg/kg, route intraperitoneal; details: in vivo, 72 h; summary of the method: as §2
Mus musculus [23] = assay: Toxicity in CD1 mouse lung at 450 mg/kg, po after 3 days by histological study; assay type: organism-based; design: dose 450 mg/kg, route oral; details: in vivo, 72 h; summary of the method: as §2
Mus musculus [24] = assay: Toxicity in CD1 mouse assessed as survival at 300 mg/kg, po after 3 days; assay type: organism-based; design: dose 300 mg/kg, route oral; details: in vivo, 72 h
Summary of the method: (§4)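 Healthy 2-month-old female CD1 mice (20–22 g), groups of 5–7, given one oral dose by intragastric syringe or one i.p. injection. Compound suspended in saline:Tween 80 (4:1) with sonication just before dosing; vehicle-treated controls included. Weighed and observed daily over 3 days for skin, physical aspect, activity and faeces; survival recorded at day 3.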

Mus musculus [25] = assay: Toxicity in CD1 mouse assessed as survival at 450 mg/kg, po after 3 days; assay type: organism-based; design: dose 450 mg/kg, route oral; details: in vivo, 72 h; summary of the method: as §4
Mus musculus [26] = assay: Toxicity in CD1 mouse assessed as survival at 300 mg/kg, ip after 3 days; assay type: organism-based; design: dose 300 mg/kg, route intraperitoneal; details: in vivo, 72 h; summary of the method: as §4
Trypanosoma cruzi [27] = assay: Antitrypanosomal activity against Trypanosoma cruzi infected in po dosed CD1 mouse assessed as prevention of amastigote nest in heart administered daily for 14 days measured on day 45; assay type: functional, organism-based
Summary of the method: (§5)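 T. cruzi, a Uruguayan patient isolate, was inoculated intradermally into 2-month-old female CD1 mice (20–22 g). Dosing began on day 15 after parasitaemia was observed. Drugs were suspended in saline:Tween 80 (4:1) and given by intragastric syringe once daily for 14 days, with untreated controls. On day 45 after treatment start, heart and muscle sections were scored by two independent observers for amastigotes and inflammatory infiltrates. Groups had 5–7 mice.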

Trypanosoma cruzi [28] = assay: Antitrypanosomal activity against Trypanosoma cruzi infected in po dosed CD1 mouse assessed as prevention of inflammatory infiltrates in heart administered daily for 14 days measured on day 45; assay type: functional, organism-based; summary of the method: as §5
Mus musculus [29] = assay: Toxicity in CD1 mouse assessed as decrease in weight respect to day zero at 300 mg/kg, po after 3 days; assay type: organism-based; design: dose 300 mg/kg, route oral; scale not given: the % may be the effect or the level left; details: in vivo, 72 h; summary of the method: as §3
Mus musculus [30] = assay: Toxicity in CD1 mouse assessed as decrease in weight respect to day zero at 150 mg/kg, ip after 3 days; assay type: organism-based; design: dose 150 mg/kg, route intraperitoneal; scale not given: the % may be the effect or the level left; details: in vivo, 72 h; summary of the method: as §3
Mus musculus [31] = assay: Toxicity in CD1 mouse assessed as survival at 150 mg/kg, ip after 3 days; assay type: organism-based; design: dose 150 mg/kg, route intraperitoneal; details: in vivo, 72 h; summary of the method: as §4
Mus musculus [32] = assay: Toxicity in CD1 mouse assessed as glutamic-oxalacetate transaminase level at 300 mg/kg, ip after 3 days; assay type: organism-based; design: dose 300 mg/kg, route intraperitoneal; details: in vivo, 72 h; summary of the method: as §1
Mus musculus [33] = assay: Toxicity in CD1 mouse assessed as increase in weight respect to day zero at 450 mg/kg, po after 3 days; details: in vivo, 72 h
Mus musculus [34] = assay: Toxicity in CD1 mouse assessed as glutamic-pyruvate transaminase level at 300 mg/kg, ip after 3 days; assay type: organism-based; design: dose 300 mg/kg, route intraperitoneal; details: in vivo, 72 h; summary of the method: as §1

Row | Structure (SMILES) | Activity (Mus musculus [1]) [µL⁻¹] | Activity (Mus musculus [2]) [IU/L] | Activity (Mus musculus [3]) | Activity (Mus musculus [4]) | Activity (Mus musculus [5]) [µL⁻¹] | Activity (Mus musculus [6]) [IU/L] | Activity (Mus musculus [7]) | Activity (Mus musculus [9]) | Activity (Mus musculus [10]) | Activity (Mus musculus [11]) [%] | Activity (Mus musculus [12]) | Activity (Mus musculus [13]) [%] | Activity (Mus musculus [14]) | Activity (Mus musculus [15]) [g/dL] | Activity (Mus musculus [16]) | Activity (Mus musculus [17]) | Activity (Mus musculus [18]) [g/dL] | Activity (Mus musculus [19]) | Activity (Mus musculus [22]) | Activity (Mus musculus [23]) | other results
1 | CCCCCCCCOC(=O)N/N=C/c1ccc([N+](=O)[O-])o1 | 5300 | 119 | Toxic | Non-toxic | 6600 | 30 | Non-toxic | Non-toxic | Non-toxic | 11 | Non-toxic | 4 | Non-toxic | 13.8 | Non-toxic | Non-toxic | 11.9 | Toxic | Non-toxic | Non-toxic | Activity (Mus musculus [8]): 43.6%; Activity (Trypanosoma cruzi [20]): 84%; Activity (Mus musculus [21]): 36.4%
2 | COCCNC(=O)N/N=C/c1ccc([N+](=O)[O-])o1 | – | – | Toxic | Non-toxic | – | – | Non-toxic | Non-toxic | Non-toxic | 0 | Toxic | – | Non-toxic | – | Non-toxic | Non-toxic | – | Toxic | Non-toxic | Non-toxic | Activity (Mus musculus [24]): Non-toxic; Activity (Mus musculus [25]): Non-toxic; Activity (Mus musculus [26]): Toxic; Activity (Trypanosoma cruzi [27]): Active; Activity (Trypanosoma cruzi [28]): Active; Activity (Mus musculus [29]): 0%; Activity (Mus musculus [30]): 1%; Activity (Mus musculus [31]): Non-toxic; inhibition of growth at 5 µM (Trypanosoma cruzi [20]): 20%
3 | CCCCCCCCOC(=O)N/N=C/C=C/c1ccc([N+](=O)[O-])o1 | 10600 | 84 | Toxic | Non-toxic | 7750 | 70.2 | Non-toxic | Non-toxic | Non-toxic | – | Toxic | 1 | Non-toxic | 13.4 | Non-toxic | Non-toxic | 13.9 | Toxic | Non-toxic | Non-toxic | Activity (Mus musculus [32]): 57 IU/L; Activity (Mus musculus [33]): 2%; Activity (Mus musculus [25]): Non-toxic; Activity (Mus musculus [34]): 50.7 IU/L; inhibition of growth at 5 µM (Trypanosoma cruzi [20]): 92%

From ChEMBL document CHEMBL1154044, “5-Nitro-2-furyl derivative actives against Trypanosoma cruzi: preliminary in vivo studies” (Eur J Med Chem, 2009)
